Measured values published in ChEMBL document CHEMBL4354828, “Discovery of Taniborbactam (VNRX-5133): A Broad-Spectrum Serine- and Metallo-β-lactamase Inhibitor for Carbapenem-Resistant Bacterial Infections” (J Med Chem, 2020).
pIC50: −log10 of the molar value. Converted amounts (≈) assume the structure as drawn.

How the values were obtained:
[1] = Inhibition of bacterial OXA-48 using nitrocefin as substrate preincubated for 15 mins followed by susbtrate addition and measured after 10 mins by spectrophotometric method; set-up: species or system Bacteria
[2] = Inhibition of bacterial KPC-2 using imipenem as substrate preincubated for 15 mins followed by susbtrate addition and measured after 10 mins by spectrophotometric method; set-up: species or system Bacteria
[3] = Inhibition of bacterial VIM-2 using nitrocefin as substrate preincubated for 15 mins followed by susbtrate addition and measured after 10 mins by spectrophotometric method; set-up: species or system Bacteria
Method in brief: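 Purified β-lactamase inhibition. IC50 values are the average of duplicates unless otherwise indicated.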

[4] = target: Beta-lactamase VIM-2 (Pseudomonas aeruginosa) (UniProt Q9K2N0); assay: Inhibition of VIM-2 in Pseudomonas aeruginosa assessed as meropenem antibacterial activity at 4 ug/ml after 16 to 20 hrs by CLSI-based microbroth dilution method (Rvb >= […] ug/ml)
[5] = system: Klebsiella pneumoniae; assay: Inhibition of KPC-2 in Klebsiella pneumoniae assessed as meropenem antibacterial activity at 4 ug/ml after 16 to 20 hrs by CLSI-based microbroth dilution method (Rvb >= […] ug/ml)
[6] = Inhibition of bacterial AmpC using nitrocefin as substrate preincubated for 15 mins followed by susbtrate addition and measured after 10 mins by spectrophotometric method; set-up: species or system Bacteria
[7] = system: Klebsiella pneumoniae; assay: Inhibition of OXA-48 in Klebsiella pneumoniae assessed as meropenem antibacterial activity at 4 ug/ml after 16 to 20 hrs by CLSI-based microbroth dilution method (Rvb >= […] ug/ml)
[8] = system: Klebsiella pneumoniae; assay: Inhibition of VIM-4 in Klebsiella pneumoniae assessed as meropenem antibacterial activity at 4 ug/ml after 16 to 20 hrs by CLSI-based microbroth dilution method (Rvb >= […] ug/ml)
[9] = system: Klebsiella pneumoniae ATCC BAA-1705; assay: Inhibition of KPC-2 in Klebsiella pneumoniae ATCC BAA 1705 assessed as piperacillin antibacterial activity at 16 ug/ml after 16 to 20 hrs by CLSI-based microbroth dilution method (Rvb > […] ug/ml)
[10] = system: Klebsiella pneumoniae; assay: Inhibition of VIM-27/CTX-M-15/SHV-11/OXA-1 in Klebsiella pneumoniae CDC-0040 assessed as meropenem antibacterial activity at 4 ug/ml after 16 to 20 hrs by CLSI-based microbroth dilution method
[11] = system: Klebsiella pneumoniae; assay: Inhibition of VIM-27/CTX-M-15/SHV-11/OXA-1 in Klebsiella pneumoniae CDC-0040 assessed as piperacillin antibacterial activity at 16 ug/ml after 16 to 20 hrs by CLSI-based microbroth dilution method
[12] = system: Escherichia coli; assay: Inhibition of NDM in Escherichia coli CDC-0452 assessed as cefepime antibacterial activity after 16 to 20 hrs by CLSI-based microbroth dilution method (reference value: […] ug/ml)
[13] = system: Klebsiella pneumoniae; assay: Inhibition of OXA-232/OXA-9/TEM-1A/CTX-M-15/OXA-1 in Klebsiella pneumoniae CDC-0066 assessed as cefepime antibacterial activity at 8 ug/ml after 16 to 20 hrs by CLSI-based microbroth dilution method (Rvb > […] ug/ml)
[14] = system: Pseudomonas aeruginosa; assay: Inhibition of KPC-2/PDC-42 in Pseudomonas aeruginosa CDC-0356 assessed as piperacillin antibacterial activity at 16 ug/ml after 16 to 20 hrs by CLSI-based microbroth dilution method (Rvb > […] ug/ml)
[15] = system: Pseudomonas aeruginosa; assay: Inhibition of KPC-2/PDC-42 in Pseudomonas aeruginosa CDC-0356 assessed as meropenem antibacterial activity at 4 ug/ml after 16 to 20 hrs by CLSI-based microbroth dilution method (reference value: […] ug/ml)
[16] = system: Escherichia coli; assay: Inhibition of NDM-1/CMY-6/OXA-1 in Escherichia coli CDC-0055 assessed as meropenem antibacterial activity at 4 ug/ml after 16 to 20 hrs by CLSI-based microbroth dilution method (reference value: […] ug/ml)
[17] = system: Escherichia coli; assay: Inhibition of NDM-1/CMY-6/OXA-1 in Escherichia coli CDC-0055 assessed as cefepime antibacterial activity at 8 ug/ml after 16 to 20 hrs by CLSI-based microbroth dilution method
Method in brief: (§1)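 MDR β-lactamase-producing Gram-negative clinical isolates. […] MIC was reported as the inhibitor concentration that restores the partner's antibacterial activity.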

[18] = system: Pseudomonas aeruginosa; assay: Inhibition of VIM in Pseudomonas aeruginosa CDC-0457 assessed as meropenem antibacterial activity at 4 ug/ml after 16 to 20 hrs by CLSI-based microbroth dilution method
[19] = system: Klebsiella pneumoniae ATCC BAA-1705; assay: Inhibition of KPC-2 in Klebsiella pneumoniae ATCC BAA 1705 assessed as cefepime antibacterial activity at 8 ug/ml after 16 to 20 hrs by CLSI-based microbroth dilution method; method in brief: as §1
[20] = system: Klebsiella pneumoniae; assay: Inhibition of KPC-2/SHV12/TEM-1 in Klebsiella pneumoniae CDC-0361 assessed as meropenem antibacterial activity at 4 ug/ml after 16 to 20 hrs by CLSI-based microbroth dilution method (reference value: […] ug/ml)
[21] = system: Escherichia coli; assay: Inhibition of NDM in Escherichia coli CDC-0452 assessed as meropenem antibacterial activity at 4 ug/ml after 16 to 20 hrs by CLSI-based microbroth dilution method (reference value: […] ug/ml)
[22] = system: Klebsiella pneumoniae; assay: Inhibition of KPC-2/SHV12/TEM-1 in Klebsiella pneumoniae CDC-0361 assessed as piperacillin antibacterial activity at 16 ug/ml after 16 to 20 hrs by CLSI-based microbroth dilution method (Rvb > […] ug/ml)
[23] = system: Escherichia coli; assay: Inhibition of NDM-1/CMY-6/OXA-1 in Escherichia coli CDC-0055 assessed as piperacillin antibacterial activity at 16 ug/ml after 16 to 20 hrs by CLSI-based microbroth dilution method; method in brief: as §1
[24] = system: Klebsiella pneumoniae; assay: Inhibition of OXA-232/OXA-9/TEM-1A/CTX-M-15/OXA-1 in Klebsiella pneumoniae CDC-0066 assessed as meropenem antibacterial activity at 4 ug/ml after 16 to 20 hrs by CLSI-based microbroth dilution method (reference value: […] ug/ml)
[25] = system: Klebsiella pneumoniae ATCC BAA-1705; assay: Inhibition of KPC-2 in Klebsiella pneumoniae ATCC BAA 1705 assessed as meropenem antibacterial activity at 4 ug/ml after 16 to 20 hrs by CLSI-based microbroth dilution method (reference value: […] ug/ml)
[26] = system: Klebsiella pneumoniae; assay: Inhibition of KPC-2/SHV12/TEM-1 in Klebsiella pneumoniae CDC-0361 assessed as cefepime antibacterial activity at 8 ug/ml after 16 to 20 hrs by CLSI-based microbroth dilution method (reference value: […] ug/ml)
[27] = system: Klebsiella pneumoniae; assay: Inhibition of OXA-232/OXA-9/TEM-1A/CTX-M-15/OXA-1 in Klebsiella pneumoniae CDC-0066 assessed as piperacillin antibacterial activity at 16 ug/ml after 16 to 20 hrs by CLSI-based microbroth dilution method (Rvb > […] ug/ml)
[28] = system: Klebsiella pneumoniae; assay: Inhibition of VIM-27/CTX-M-15/SHV-11/OXA-1 in Klebsiella pneumoniae CDC-0040 assessed as cefepime antibacterial activity at 8 ug/ml after 16 to 20 hrs by CLSI-based microbroth dilution method
[29] = system: Pseudomonas aeruginosa; assay: Inhibition of VIM in Pseudomonas aeruginosa CDC-0457 assessed as cefepime antibacterial activity at 8 ug/ml after 16 to 20 hrs by CLSI-based microbroth dilution method
[30] = system: Pseudomonas aeruginosa; assay: Inhibition of KPC-2/PDC-42 in Pseudomonas aeruginosa CDC-0356 assessed as cefepime antibacterial activity at 8 ug/ml after 16 to 20 hrs by CLSI-based microbroth dilution method (Rvb > […] ug/ml)
[31] = system: Pseudomonas aeruginosa; assay: Inhibition of VIM in Pseudomonas aeruginosa CDC-0457 assessed as piperacillin antibacterial activity at 16 ug/ml after 16 to 20 hrs by CLSI-based microbroth dilution method
[32] = system: Escherichia coli; assay: Inhibition of NDM in Escherichia coli CDC-0452 assessed as piperacillin antibacterial activity at 16 ug/ml after 16 to 20 hrs by CLSI-based microbroth dilution method (Rvb > […] ug/ml)

SMILES: O=C(C[C@H]1CC[C@H](NCc2cnc[nH]2)CC1)N[C@H]1Cc2cccc(C(=O)O)c2OB1O
- pIC50 [1]: 6.34
- pIC50 [2]: 7.44
- pIC50 [3]: 6.32
- MIC [4]: 1 µg/mL (≈ 2.35 µM)
- MIC [5]: 1 µg/mL (≈ 2.35 µM)
- pIC50 [6]: 7.85
- MIC [7]: 8 µg/mL (≈ 18.8 µM)
- MIC [8]: 8 µg/mL (≈ 18.8 µM)

SMILES: N=C(N)NCCN[C@H]1CC[C@H](CC(=O)N[C@H]2Cc3cccc(C(=O)O)c3OB2O)CC1
- pIC50 [1]: 5.80
- pIC50 [2]: 7.57
- pIC50 [3]: 7.07
- MIC [4]: 0.5 µg/mL (≈ 1.16 µM)
- MIC [5]: 1 µg/mL (≈ 2.32 µM)
- pIC50 [6]: 8.22
- MIC [7]: 2 µg/mL (≈ 4.64 µM)
- MIC [8]: 0.06 µg/mL (≈ 0.139 µM)

SMILES: NCCNc1ccc(CC(=O)N[C@H]2Cc3cccc(C(=O)O)c3OB2O)cc1
- pIC50 [1]: 6.54
- pIC50 [2]: 7.66
- pIC50 [3]: 6.31
- MIC [4]: 0.5 µg/mL (≈ 1.3 µM)
- MIC [5]: 1 µg/mL (≈ 2.61 µM)
- pIC50 [6]: 8.30
- MIC [7]: 1 µg/mL (≈ 2.61 µM)
- MIC [8]: 8 µg/mL (≈ 20.9 µM)

SMILES: N[C@H]1CC[C@@H](CC(=O)N[C@H]2Cc3cccc(C(=O)O)c3OB2O)CC1
- pIC50 [1]: 4.74
- pIC50 [2]: 6.92
- pIC50 [3]: 5.78
- MIC [4]: 32 µg/mL (≈ 92.4 µM)
- MIC [5]: 2 µg/mL (≈ 5.78 µM)
- pIC50 [6]: 8.30
- MIC [7]: 16 µg/mL (≈ 46.2 µM)
- MIC [8]: 32 µg/mL (≈ 92.4 µM)

SMILES: CNCCN[C@H]1CC[C@H](CC(=O)N[C@H]2Cc3cccc(C(=O)O)c3OB2O)CC1
- pIC50 [1]: 6.24
- pIC50 [2]: 7.92
- pIC50 [3]: 8.70
- MIC [5]: 0.5 µg/mL (≈ 1.24 µM)
- pIC50 [6]: 7.96
- MIC [7]: 2 µg/mL (≈ 4.96 µM)
- MIC [8]: 0.5 µg/mL (≈ 1.24 µM)

SMILES: CC(=O)N[C@H]1Cc2cccc(C(=O)O)c2OB1O
- MIC [9]: 2 µg/mL (≈ 8.03 µM)
- MIC [10]: > 16 µg/mL
- MIC [11]: > 16 µg/mL
- MIC [12]: 8 µg/mL (≈ 32.1 µM)
- MIC [13]: 1 µg/mL (≈ 4.02 µM)
- MIC [14]: 2 µg/mL (≈ 8.03 µM)
- MIC [15]: 2 µg/mL (≈ 8.03 µM)
- MIC [16]: 16 µg/mL (≈ 64.2 µM)
- MIC [17]: > 16 µg/mL
- MIC [18]: > 16 µg/mL
- MIC [19]: 0.0079 µg/mL (≈ 0.0317 µM)
- MIC [20]: 0.0079 µg/mL (≈ 0.0317 µM)
- MIC [21]: 8 µg/mL (≈ 32.1 µM)
- MIC [22]: 2 µg/mL (≈ 8.03 µM)
- MIC [23]: > 16 µg/mL
- MIC [24]: 2 µg/mL (≈ 8.03 µM)
- MIC [25]: 0.0079 µg/mL (≈ 0.0317 µM)
- MIC [26]: 0.0079 µg/mL (≈ 0.0317 µM)
- MIC [27]: > 16 µg/mL
- MIC [28]: > 16 µg/mL
- MIC [29]: > 16 µg/mL
- MIC [30]: 2 µg/mL (≈ 8.03 µM)
- MIC [31]: > 16 µg/mL
- MIC [32]: > 16 µg/mL

SMILES: O=C(C[C@H]1CC[C@H](N2CCNCC2)CC1)N[C@H]1Cc2cccc(C(=O)O)c2OB1O
- pIC50 [1]: 5.82
- pIC50 [2]: 7.70
- pIC50 [3]: 5.82
- MIC [4]: 16 µg/mL (≈ 38.5 µM)
- MIC [5]: 4 µg/mL (≈ 9.63 µM)
- pIC50 [6]: 8.52
- MIC [7]: 16 µg/mL (≈ 38.5 µM)
- MIC [8]: 32 µg/mL (≈ 77.1 µM)

SMILES: NCCCN[C@H]1CC[C@H](CC(=O)N[C@H]2Cc3cccc(C(=O)O)c3OB2O)CC1
- pIC50 [1]: 6.18
- pIC50 [2]: 7.15
- pIC50 [3]: 7.09
- MIC [4]: 0.25 µg/mL (≈ 0.62 µM)
- MIC [5]: 0.5 µg/mL (≈ 1.24 µM)
- pIC50 [6]: 8.30
- MIC [7]: 8 µg/mL (≈ 19.8 µM)
- MIC [8]: 4 µg/mL (≈ 9.92 µM)
